Measurements collected from several papers.
Lines come from different studies, so protocols differ.
Target: Mitogen-activated protein kinase kinase kinase 20 (MAP3K20, Homo sapiens, UniProt Q9NYL2)

CN(C)c1nccc(-c2cnn3ncccc23)n1
remaining binding (binding; 1 µM): 100%

CCN1CCN(Cc2ccc(C(=O)Nc3ccc(C)c(Oc4ccc5c(c4)CC(=O)N5)c3)cc2C(F)(F)F)CC1
remaining binding (binding, competition with immobilised ligand; 1 µM): 100%

c1cnn2ncc(-c3ccnc(N4CCC45COC5)n3)c2c1
remaining binding (binding; 1 µM): 100%

O=C(O)[C@@H]1[C@@H](Cn2nnc3ccccc3c2=O)CC[C@H]1C(=O)c1ccc(OCCC2CCOCC2)cc1
remaining binding (cell-free assay, competition with immobilised ligand; 1 µM): 91%

O=C(c1ccc(Nc2ncc(Cl)c(-c3ccc(Cl)s3)n2)cc1)N1CCC(N2CCCC2)CC1
remaining binding (binding, competition with immobilised ligand; 1 µM): 65%

CN(C(=O)c1ccccc1)c1cc(N(C)c2ccc3c(c2)CCc2ccc(C(=O)NCCN4CCOCC4)cc2C3=O)ccc1F
remaining binding (cell-free assay, competition with immobilised ligand; 1 µM): 82%

O=C(NCCCN1CCOCC1)c1ccc(Nc2nccc(-c3cc4ccccc4s3)n2)cc1
remaining binding (binding, competition with immobilised ligand; 1 µM): 62%

CNC(=O)[C@@H]1CC[C@@H](n2c(-c3ccc4cnccc4c3)nc3ccc(C(=O)NCc4cccc(C(N)=O)c4)cc32)C1
remaining binding (binding, competition with immobilised ligand; 1 µM): 100%

CN(C)c1nccc(-c2cnc3ncccn23)n1
remaining binding (binding; 1 µM): 89%

Cc1c(NC(=O)c2cc(C(N)=O)nc3cc(F)ccc23)c(C(F)(F)F)nn1Cc1ccc(C#N)cc1
remaining binding (cell-free assay, competition with immobilised ligand; 1 µM): 100%

c1cncc(-c2cccc(Nc3nccc(NC4CCCCC4)n3)c2)c1
remaining binding (binding, competition with immobilised ligand; 10 µM): 93%

CN(CCCC(F)(F)F)c1nccc(-c2cnn3ncccc23)n1
remaining binding (binding; 1 µM): 88%

Cc1cnc(Nc2ccc(C(=O)N3CCC(N4CCCC4)CC3)cc2)nc1-c1cc2ccccc2s1
remaining binding (binding, competition with immobilised ligand; 1 µM): 43%

FC(F)(F)Oc1cccc(-c2cnc3ccc(-c4ccncc4)nn23)c1
remaining binding (binding, competition with immobilised ligand; 5 µM): 20%

CO[C@@H](C)c1c(Nc2ccc([C@@H](N(C)C(=O)C3CCS(=O)(=O)CC3)C(F)(F)F)cc2)cnc2cc(Cl)nn12
remaining binding (cell-free assay, competition with immobilised ligand; 1 µM): 100%

N[C@H]1CCN(c2nccc(-c3cnn4ncccc34)n2)C1
remaining binding (binding; 1 µM): 99%

C[C@@H](c1cccc(C#N)c1)n1cc(Cl)cc(C(N)=O)c1=N
remaining binding (cell-free assay, competition with immobilised ligand; 1 µM): 71%

CN(C)c1ncc(F)c(-c2cnn3ncccc23)n1
remaining binding (binding; 1 µM): 96%

CCCOc1ccc([C@@H]2[C@@H](C(=O)O)[C@H](c3ccc4c(c3)OCO4)CN2CC(=O)Nc2c(CC)cccc2CC)cc1
remaining binding (cell-free assay, competition with immobilised ligand; 1 µM): 100%

C[C@H]1CCN(c2nccc(-c3cnn4ncccc34)n2)C1
remaining binding (binding; 1 µM): 97%

CCOC(=O)c1cc2cc(-c3cc(C(=O)NCc4ccc(C(=O)O)cc4)nn3C)ccc2[nH]1
remaining binding (cell-free assay, competition with immobilised ligand; 0.1 µM): 87%

O=C(Nc1c[nH]nc1C(=O)NC1CCNCC1)c1cc(F)cc(F)c1
remaining binding (binding, competition with immobilised ligand; 1 µM): 100%
